pIC50: −log10 of the molar value.
Experiments:
[1] = target: Prostaglandin E2 receptor EP4 subtype (Homo sapiens, UniProt P35408); experiment: In vitro binding at EP4 human prostaglandin receptor using [3H]PGE-2 as radioligand
Procedure, shortened: (§1)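 Receptors stably expressed in CHO cells, collected 4-5 days after seeding. Membranes made by lysis (Tris, EDTA, protease inhibitors) and 100000g pellet, then resuspended at 1 mg protein/mL in TME. Radioligands at 5 nM: [3H]PGE2 for EP2/EP3/EP4, [3H]Iloprost for IP, [3H]SQ-29548 for TP. Competition binding with filtration and counting.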

[2] = target: Prostaglandin E2 receptor EP2 subtype (Homo sapiens, UniProt P43116); experiment: In vitro binding at EP2 human prostaglandin receptor; procedure, shortened: as §1
Prostaglandin E2 receptor EP2 subtype, sequence (P43116 whole entry): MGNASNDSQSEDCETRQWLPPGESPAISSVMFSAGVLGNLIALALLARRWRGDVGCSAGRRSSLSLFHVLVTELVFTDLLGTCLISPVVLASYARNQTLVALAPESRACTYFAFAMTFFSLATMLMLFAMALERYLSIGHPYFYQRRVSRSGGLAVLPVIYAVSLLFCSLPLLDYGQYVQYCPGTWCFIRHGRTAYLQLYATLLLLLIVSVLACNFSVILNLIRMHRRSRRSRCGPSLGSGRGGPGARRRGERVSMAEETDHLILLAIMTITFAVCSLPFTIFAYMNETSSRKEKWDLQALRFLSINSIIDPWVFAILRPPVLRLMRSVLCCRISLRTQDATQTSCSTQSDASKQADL

Rattus norvegicus [3] = experiment: Derived trabecular no (mm-1)measured using micro Computed Tomography(CT) after a dose of 1000 ug/kg in Vertebral Bone; type: functional, Trabecula
Procedure, shortened: (§2)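 Micro-CT of the fifth lumbar vertebra, measuring cancellous bone volume and architecture. Rats were 6 months old, OVX 60 days before treatment, then dosed daily for 60 days. Test-agent doses were 10–3000 µg/kg, given as a once-daily subcutaneous injection; 6 mg/kg/day was given to the positive-control group. Groups were compared with vehicle by ANOVA plus LSD test.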

Rattus norvegicus [4] = experiment: Tissue area (mm) measured Histomorphometrically after a dose of 100 ug/kg in tibial diaphysis; type: functional
Procedure, shortened: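 Rats on natural chow (1.46% Ca) were bilaterally ovariectomized at 6 months and left untreated for 60 days. They then received once-daily subcutaneous doses for 60 days, with vehicle of acetate-buffered saline, methylcellulose and polysorbate. Xylenol orange (90 mg/kg) was given before treatment and calcein (10 mg/kg) 14 and 4 days before sacrifice. Tibiae were analysed by fluorescent histomorphometry, 6-8 rats/group, ANOVA/LSD vs vehicle.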

Rattus norvegicus [5] = experiment: Marrow area (mm) measured Histomorphometrically after a dose of 100 ug/kg in tibial diaphysis; type: functional
Procedure, shortened: (§3)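 Six-month-old rats, bilaterally ovariectomized, 6-8 per group, on natural chow. After 60 days they received once-daily subcutaneous dosing for 60 days at 0.01–3.0 mg/kg. Vehicle was acetate-buffered saline with methylcellulose and polyoxyethylenesorbitan monooleate. Labels were xylenol orange 90 mg/kg before treatment and calcein 10 mg/kg 14 and 4 days before sacrifice. Tibial histomorphometry was read under fluorescent light, with ANOVA/LSD versus vehicle.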

Rattus norvegicus [6] = experiment: Marrow area (mm) measured Histomorphometrically after a dose of 1000 ug/kg in tibial diaphysis; type: functional; procedure, shortened: as §3
Rattus norvegicus [7] = experiment: Trabecular thickness […] measured Histomorphometrically after a dose of 100 ug/kg in proximal tibial metaphysis; type: functional, Trabecula
Procedure, shortened: (§4)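 Six-month-old rats were ovariectomized, and 60 days later daily subcutaneous dosing began for 60 days, with vehicle of acetate-buffered saline, methylcellulose and polysorbate. Xylenol orange (90 mg/kg) labelled bone pre-treatment and calcein (10 mg/kg) 14 and 4 days pre-sacrifice. Histomorphometry covered the proximal tibial metaphysis 1-4 mm distal to the growth plate-metaphyseal junction. Groups were 6-8 rats, compared by ANOVA/LSD vs vehicle.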

Rattus norvegicus [8] = experiment: Derived trabecular thickness (um) measured using micro Computed Tomography(CT) after a dose of 10 ug/kg in Vertebral Bone; type: functional, Trabecula; procedure, shortened: as §2
Rattus norvegicus [9] = experiment: Trabecular thickness […] measured Histomorphometrically after a dose of 3000 ug/kg in proximal tibial metaphysis; type: functional, Trabecula; procedure, shortened: as §4
Rattus norvegicus [10] = experiment: Bone formation rate/bone volume (%/year)bone measured Histomorphometrically after a dose of 10 ug/kg in proximal tibial metaphysis; type: functional; settings: at 10 µg/kg
Rattus norvegicus [11] = experiment: Endosteal mineralizing surface Histomorphometrically after a dose of 300 ug/kg in tibial diaphysis; type: functional; procedure, shortened: as §3
Rattus norvegicus [12] = experiment: Mineralizing surface/bone surface(%) measured Histomorphometrically after a dose of 30 ug/kg in proximal tibial metaphysis; type: functional
Procedure, shortened: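 Ovariectomized six-month-old rats, 6-8 per group, were dosed subcutaneously once daily at 0.01–3.0 mg/kg for 60 days, starting 60 days after surgery. Vehicle was acetate-buffered saline, methylcellulose and polyoxyethylenesorbitan monooleate. Labels were xylenol orange 90 mg/kg pretreatment and calcein 10 mg/kg at 14 and 4 days before necropsy. Histomorphometry covered the proximal tibial metaphysis, 1–4 mm distal to the growth plate–metaphyseal junction. ANOVA/LSD versus vehicle.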

Rattus norvegicus [13] = experiment: Bone Volume /Tissue Volume (%)measured Histomorphometrically after a dose of 300 ug/kg in proximal tibial metaphysis; type: functional; settings: at 300 µg/kg
Rattus norvegicus [14] = experiment: Directly measured thickness(um) using micro Computed Tomography(CT) after a dose of 1000 ug/kg in Vertebral Bone; type: functional; procedure, shortened: as §2
Rattus norvegicus [15] = experiment: Derived trabecular no […]measured using micro Computed Tomography(CT) after a dose of 10 ug/kg in Vertebral Bone; type: functional, Trabecula; procedure, shortened: as §2
Rattus norvegicus [16] = experiment: Trabecular thickness […] measured Histomorphometrically after a dose of 1000 ug/kg in proximal tibial metaphysis; type: functional, Trabecula; procedure, shortened: as §4
Rattus norvegicus [17] = experiment: Bone formation rate/bone volume (%/year)bone measured Histomorphometrically after a dose of 30 ug/kg in proximal tibial metaphysis; type: functional; settings: at 30 µg/kg
Rattus norvegicus [18] = experiment: Endosteal mineralizing surface Histomorphometrically after a dose of 100 ug/kg in tibial diaphysis; type: functional; procedure, shortened: as §3
Rattus norvegicus [19] = experiment: Directly measured thickness(um) using micro Computed Tomography(CT) after a dose of 10 ug/kg in Vertebral Bone; type: functional; procedure, shortened: as §2
Rattus norvegicus [20] = experiment: Marrow area (mm) measured Histomorphometrically after a dose of 30 ug/kg in tibial diaphysis; type: functional; procedure, shortened: as §3
Rattus norvegicus [21] = experiment: Bone Volume /Tissue Volume (%)measured Histomorphometrically after a dose of 1000 ug/kg in proximal tibial metaphysis; type: functional; settings: at 1000 µg/kg
Rattus norvegicus [22] = experiment: Bone Volume /Tissue Volume (%)measured Histomorphometrically after a dose of 10 ug/kg in proximal tibial metaphysis; type: functional; settings: at 10 µg/kg
Rattus norvegicus [23] = experiment: Directly measured thickness(um) using micro Computed Tomography(CT) after a dose of 100 ug/kg in Vertebral Bone; type: functional; procedure, shortened: as §2
Rattus norvegicus [24] = experiment: Bone Volume /Tissue Volume (%)measured using micro Computed Tomography(CT) after a dose of 300 ug/kg in Vertebral Bone; type: functional; settings: at 300 µg/kg
Rattus norvegicus [25] = experiment: Trabecular no (mm)measured Histomorphometrically after a dose of 100 ug/kg in proximal tibial metaphysis; type: functional, Trabecula; procedure, shortened: as §4
Rattus norvegicus [26] = experiment: Bone Volume /Tissue Volume (%)measured using micro Computed Tomography(CT) after a dose of 30 ug/kg in Vertebral Bone; type: functional; settings: at 30 µg/kg
Rattus norvegicus [27] = experiment: Trabecular no (mm)measured Histomorphometrically after a dose of 300 ug/kg in proximal tibial metaphysis; type: functional, Trabecula; procedure, shortened: as §4
Rattus norvegicus [28] = experiment: Endosteal eroded surface(%) measured Histomorphometrically after a dose of 10 ug/kg in tibial diaphysis; type: functional
Procedure, shortened: (§5)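 Tibial histomorphometry in 6-month-old rats, OVX 60 days before treatment, then daily injection for 60 days. Vehicle was acetate-buffered saline with methylcellulose and polyoxyethylenesorbitan monooleate. Rats received xylenol orange 90 mg/kg before treatment and calcein 10 mg/kg at 14 and 4 days pre-sacrifice. Rats were killed by cardiac puncture under ketamine/xylazine. Groups were compared with vehicle by ANOVA plus LSD test.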

Rattus norvegicus [29] = experiment: Endosteal eroded surface(%) measured Histomorphometrically after a dose of 1000 ug/kg in tibial diaphysis; type: functional; procedure, shortened: as §5
Rattus norvegicus [30] = experiment: Directly measured thickness(um) using micro Computed Tomography(CT) after a dose of 30 ug/kg in Vertebral Bone; type: functional; procedure, shortened: as §2

Prostaglandin E2 receptor EP4 subtype, sequence (P35408 whole entry): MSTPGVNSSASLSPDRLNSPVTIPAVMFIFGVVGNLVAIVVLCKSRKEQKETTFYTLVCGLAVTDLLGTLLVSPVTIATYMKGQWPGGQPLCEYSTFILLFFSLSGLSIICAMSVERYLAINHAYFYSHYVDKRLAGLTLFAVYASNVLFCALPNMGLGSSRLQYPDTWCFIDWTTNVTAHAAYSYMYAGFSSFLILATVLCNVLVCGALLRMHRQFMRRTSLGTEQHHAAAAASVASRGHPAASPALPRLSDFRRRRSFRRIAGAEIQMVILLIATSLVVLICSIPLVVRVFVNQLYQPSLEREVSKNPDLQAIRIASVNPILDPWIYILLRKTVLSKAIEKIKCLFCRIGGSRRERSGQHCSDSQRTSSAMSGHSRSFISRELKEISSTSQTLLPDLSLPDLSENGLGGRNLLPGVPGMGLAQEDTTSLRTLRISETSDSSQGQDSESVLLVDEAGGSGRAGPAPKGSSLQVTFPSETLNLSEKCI

In the case of CP(=O)(O)CCC/C=C\C[C@@H]1[C@@H](/C=C/[C@@H](O)COc2ccccc2)[C@H](O)C[C@@H]1O, the pIC50 [1] was under 5.00, the pIC50 [2] was under 5.00 and the Derived trabecular number (Rattus norvegicus [3]) was 4.59 mm-1. For the same molecule, the Tissue area (Rattus norvegicus [4]) was 4.95 mm, the Marrow area (Rattus norvegicus [5]) was 0.82 mm² and the Marrow area (Rattus norvegicus [6]) was 0.86 mm². For the same molecule, the Trabecular thickness (Rattus norvegicus [7]) was 45.5 µm, the Derived trabecular thickness (Rattus norvegicus [8]) was 73 µm and the Trabecular thickness (Rattus norvegicus [9]) was 55.8 µm. It also gave an Activity (Rattus norvegicus [10]) of 498.01%, an Endosteal mineralizing surface (Rattus norvegicus [11]) of 29.02% and an Activity (Rattus norvegicus [12]) of 30.59%. The Activity (Rattus norvegicus [13]) was 5.72%, the Directly measured thickness (Rattus norvegicus [14]) was 128 µm and the Derived trabecular number (Rattus norvegicus [15]) was 4.26 mm-1. The Trabecular thickness (Rattus norvegicus [16]) was 56.7 µm, the Activity (Rattus norvegicus [17]) was 495.65% and the Endosteal mineralizing surface (Rattus norvegicus [18]) was 22.28%. For the same molecule, the Directly measured thickness (Rattus norvegicus [19]) was 118 µm, the Marrow area (Rattus norvegicus [20]) was 0.87 mm² and the Activity (Rattus norvegicus [21]) was 9.43%. The Activity (Rattus norvegicus [22]) was 2.23%, the Directly measured thickness (Rattus norvegicus [23]) was 127 µm and the Activity (Rattus norvegicus [24]) was 38.61%. For the same molecule, the Trabecular no. (Rattus norvegicus [25]) was 1.28 1/mm, the Activity (Rattus norvegicus [26]) was 34.58% and the Trabecular no. (Rattus norvegicus [27]) was 1.27 1/mm. It also gave an Endosteal eroded surface (Rattus norvegicus [28]) of 11.83%, an Endosteal eroded surface (Rattus norvegicus [29]) of 2.74% and a Directly measured thickness (Rattus norvegicus [30]) of 126 µm.

Source: ChEMBL document CHEMBL1134785, “Synthesis and biological evaluation of prostaglandin-F alkylphosphinic acid derivatives as bone anabolic agents for the treatment of osteoporosis” (J Med Chem, 2001)
